Measured values taken from ChEMBL document CHEMBL1124809, “Synthesis and biological evaluation of analogues of Pro-Leu-Gly-NH2 modified at the leucyl residue” (J Med Chem, 1990).
Calls of active or inactive are those of the source. No cut-off for these calls is given here. Where a SMILES comes first, the peptide text is derived from it. [ ]: non-standard residue; d: D form. Phe(4-NO2) = N[C@@H](Cc1ccc([N+](=O)[O-])cc1)C(=O)O; Phg = N[C@H](C(=O)O)c1ccccc1; Nle = CCCC[C@H](N)C(=O)O; Nva = CCC[C@H](N)C(=O)O; Abu = CC[C@H](N)C(=O)O

How the values were obtained:
[1] = target: D(2) dopamine receptor (Bos taurus) (UniProt P20288); test: Ability to enhance the binding of [3H]ADTN to dopamine receptor D2 isolated from bovine striatal membranes; inactive
Sequence of D(2) dopamine receptor (Bos taurus) (P20288 whole entry): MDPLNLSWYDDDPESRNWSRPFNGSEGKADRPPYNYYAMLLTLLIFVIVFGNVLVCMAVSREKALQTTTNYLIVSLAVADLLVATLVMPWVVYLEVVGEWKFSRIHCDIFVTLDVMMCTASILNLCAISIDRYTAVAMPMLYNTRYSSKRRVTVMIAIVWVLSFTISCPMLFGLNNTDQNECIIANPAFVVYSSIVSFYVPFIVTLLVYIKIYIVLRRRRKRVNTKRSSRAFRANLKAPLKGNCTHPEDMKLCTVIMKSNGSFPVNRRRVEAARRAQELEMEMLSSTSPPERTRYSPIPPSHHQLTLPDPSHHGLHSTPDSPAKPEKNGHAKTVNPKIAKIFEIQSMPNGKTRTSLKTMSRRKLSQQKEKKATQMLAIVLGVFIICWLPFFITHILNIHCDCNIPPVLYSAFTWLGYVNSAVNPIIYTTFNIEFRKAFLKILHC
In short: (§1)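 Membranes from freshly dissected bovine caudate, homogenized in 50 mM Tris-HCl/1 mM EDTA pH 7.4, centrifuged twice at 27000g. Resuspended in Tris-HCl with ascorbate, MnCl2, DTT, PMSF, soybean trypsin inhibitor and bacitracin. 0.2–0.3 mg protein incubated with 8 nM [3H]ADTN ± peptide (10⁻¹²–10⁻⁴ M) for 10 min at 37 °C in triplicate. GF/B filtration, scintillation counting, % increase in specific binding over control.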

[2] = target: D(2) dopamine receptor (Bos taurus) (UniProt P20288); test: Ability to stimulate the binding of [3H]ADTN to Dopamine receptor D2 isolated from bovine striatal membranes at 1 uM concentration; in short: as §1
[3] = target: D(2) dopamine receptor (Bos taurus) (UniProt P20288); test: Ability to enhance the binding of [3H]-ADTN to Dopamine receptor D2 isolated from bovine caudate membranes at 1 uM concentration; in short: as §1
[4] = target: D(2) dopamine receptor (Bos taurus) (UniProt P20288); test: Ability to enhance the binding of [3H]ADTN to Dopamine receptor D2 isolated from bovine striatal membranes; maximum effect at 0.1 uM; in short: as §1

CCC[C@H](NC(=O)[C@@H]1CCCN1)C(=O)NCC(N)=O (H-Pro-[Nva]-Gly-NH2)
Activity [1]: inactive

CC[C@H](NC(=O)[C@@H]1CCCN1)C(=O)NCC(N)=O (H-Pro-[Abu]-Gly-NH2)
Activity [1]: inactive

NC(=O)CNC(=O)[C@H](CCc1ccccc1)NC(=O)[C@H]1CCCN1
Activity [1]: inactive

NC(=O)CNC(=O)[C@H](CCc1ccccc1)NC(=O)[C@@H]1CCCN1
Activity [1]: inactive

NC(=O)CNC(=O)[C@H](Cc1ccc([N+](=O)[O-])cc1)NC(=O)[C@@H]1CCCN1 (H-Pro-[Phe(4-NO2)]-Gly-NH2)
Activity [1]: inactive

NC(=O)CNC(=O)[C@H](Cc1ccccc1)NC(=O)[C@@H]1CCCN1 (H-Pro-Phe-Gly-NH2)
Stimulation [2]: 31%

CC(C)C[C@H](NC(=O)[C@@H]1CCCN1)C(=O)NCC(N)=O (H-Pro-Leu-Gly-NH2)
Stimulation [3]: 27%

COc1ccc(C[C@H](NC(=O)[C@@H]2CCCN2)C(=O)NCC(N)=O)cc1 (H-Pro-Tyr(Me)-Gly-NH2)
Activity [1]: inactive

NC(=O)CNC(=O)[C@@H](NC(=O)[C@@H]1CCCN1)c1ccccc1 (H-Pro-[Phg]-Gly-NH2)
Activity [1]: inactive

CCCC[C@H](NC(=O)[C@@H]1CCCN1)C(=O)NCC(N)=O (H-Pro-[Nle]-Gly-NH2)
Activity [4]: Active

CC[C@H](C)[C@H](NC(=O)[C@@H]1CCCN1)C(=O)NCC(N)=O (H-Pro-Ile-Gly-NH2)
Activity [1]: inactive
